System: U2OS
Assay: Multiplex assay against U2OS
Assay type: toxicity, cell-based
Details: human
Summary of the method: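 With compound added, live cells were imaged on a CQ1 microscope at 37°C and 5% CO2; staining with Hoechst33342, BioTracker Green Microtubule Cytoskeleton Dye, MitoTracker Red and Annexin V Alexa Fluor 680 had been done at seeding. The CellPathfinder machine-learning gating scheme split cells into Hoechst high-intensity objects or normal cells, normal cells into healthy, pyknosed or fragmented nuclei, and pyknosed cells into mitotic or apoptotic. The tubulin, mitochondrial-mass and membrane-permeability phenotypes are per cents of healthy-nucleus cells.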

[1] = 12 h, 1 µM, compound concentration 1 uM, replicate 1
[2] = 12 h, 1 µM, compound concentration 1 uM, replicate 2
[3] = 12 h, 10 µM, compound concentration 10 uM, replicate 1
[4] = 12 h, 10 µM, compound concentration 10 uM, replicate 2
[5] = 24 h, 1 µM, compound concentration 1 uM, replicate 1
[6] = 24 h, 1 µM, compound concentration 1 uM, replicate 2
[7] = 24 h, 10 µM, compound concentration 10 uM, replicate 1
[8] = 24 h, 10 µM, compound concentration 10 uM, replicate 2
[9] = 48 h, 1 µM, compound concentration 1 uM, replicate 1
[10] = 48 h, 1 µM, compound concentration 1 uM, replicate 2
[11] = 48 h, 10 µM, compound concentration 10 uM, replicate 1
[12] = 48 h, 10 µM, compound concentration 10 uM, replicate 2

## Cc1c(P(=S)(c2ccccc2)c2ccccc2)n2ccccc2[n+]1C/C=C/c1ccccc1.[Br-]
[1]
  Population Apoptotic (%): 54%
  Population Fragmented Nuclei (%): 21%
  Population Healthy Nuclei (%): 69%
  Population Hoechst High Intensity Objects (%): 5%
  Population Membrane Permeable-Phenotype (%): 13%
  Population Mitochondria Different-Phenotype (%): 35%
  Population Mitotic Cells (%): 45%
  Population Normal (%): 94%
  Population Pyknosed Nuclei (%): 9%
  Population Tubulin-Different-Phenotype (%): 26%
  Total Cell Count: 133
[2]
  Population Apoptotic (%): 75%
  Population Fragmented Nuclei (%): 50%
  Population Healthy Nuclei (%): 45%
  Population Hoechst High Intensity Objects (%): 22%
  Population Membrane Permeable-Phenotype (%): 10%
  Population Mitochondria Different-Phenotype (%): 50%
  Population Mitotic Cells (%): 25%
  Population Normal (%): 77%
  Population Pyknosed Nuclei (%): 4%
  Population Tubulin-Different-Phenotype (%): 31%
  Total Cell Count: 93
[3]
  Population Apoptotic (%): 89%
  Population Fragmented Nuclei (%): 28%
  Population Healthy Nuclei (%): 9%
  Population Hoechst High Intensity Objects (%): 21%
  Population Membrane Permeable-Phenotype (%): 88%
  Population Mitochondria Different-Phenotype (%): 100%
  Population Mitotic Cells (%): 10%
  Population Normal (%): 78%
  Population Pyknosed Nuclei (%): 61%
  Population Tubulin-Different-Phenotype (%): 100%
  Total Cell Count: 121
[4]
  Population Apoptotic (%): 94%
  Population Fragmented Nuclei (%): 21%
  Population Healthy Nuclei (%): 10%
  Population Hoechst High Intensity Objects (%): 8%
  Population Membrane Permeable-Phenotype (%): 83%
  Population Mitochondria Different-Phenotype (%): 83%
  Population Mitotic Cells (%): 5%
  Population Normal (%): 91%
  Population Pyknosed Nuclei (%): 68%
  Population Tubulin-Different-Phenotype (%): 83%
  Total Cell Count: 108
[5]
  Population Apoptotic (%): 55%
  Population Fragmented Nuclei (%): 12%
  Population Healthy Nuclei (%): 73%
  Population Hoechst High Intensity Objects (%): 5%
  Population Membrane Permeable-Phenotype (%): 12%
  Population Mitochondria Different-Phenotype (%): 18%
  Population Mitotic Cells (%): 45%
  Population Normal (%): 94%
  Population Pyknosed Nuclei (%): 13%
  Population Tubulin-Different-Phenotype (%): 12%
  Total Cell Count: 174
[6]
  Population Apoptotic (%): 75%
  Population Fragmented Nuclei (%): 55%
  Population Healthy Nuclei (%): 40%
  Population Hoechst High Intensity Objects (%): 33%
  Population Membrane Permeable-Phenotype (%): 9%
  Population Mitochondria Different-Phenotype (%): 31%
  Population Mitotic Cells (%): 25%
  Population Normal (%): 66%
  Population Pyknosed Nuclei (%): 3%
  Population Tubulin-Different-Phenotype (%): 15%
  Total Cell Count: 124
[7]
  Population Fragmented Nuclei (%): 34%
  Population Healthy Nuclei (%): 4%
  Population Hoechst High Intensity Objects (%): 14%
  Population Membrane Permeable-Phenotype (%): 75%
  Population Mitochondria Different-Phenotype (%): 100%
  Population Normal (%): 85%
  Population Pyknosed Nuclei (%): 61%
  Population Tubulin-Different-Phenotype (%): 100%
  Total Cell Count: 154
[8]
  Population Apoptotic (%): 100%
  Population Fragmented Nuclei (%): 23%
  Population Healthy Nuclei (%): 38%
  Population Hoechst High Intensity Objects (%): 26%
  Population Membrane Permeable-Phenotype (%): 81%
  Population Mitochondria Different-Phenotype (%): 81%
  Population Mitotic Cells (%): 0%
  Population Normal (%): 73%
  Population Pyknosed Nuclei (%): 38%
  Population Tubulin-Different-Phenotype (%): 81%
  Total Cell Count: 163
[9]
  Population Fragmented Nuclei (%): 7%
  Population Healthy Nuclei (%): 85%
  Population Hoechst High Intensity Objects (%): 5%
  Population Membrane Permeable-Phenotype (%): 3%
  Population Mitochondria Different-Phenotype (%): 13%
  Population Normal (%): 94%
  Population Pyknosed Nuclei (%): 7%
  Population Tubulin-Different-Phenotype (%): 11%
  Total Cell Count: 277
[10]
  Population Apoptotic (%): 60%
  Population Fragmented Nuclei (%): 42%
  Population Healthy Nuclei (%): 49%
  Population Hoechst High Intensity Objects (%): 25%
  Population Membrane Permeable-Phenotype (%): 5%
  Population Mitochondria Different-Phenotype (%): 21%
  Population Mitotic Cells (%): 40%
  Population Normal (%): 74%
  Population Pyknosed Nuclei (%): 8%
  Population Tubulin-Different-Phenotype (%): 8%
  Total Cell Count: 213
[11]
  Population Fragmented Nuclei (%): 43%
  Population Healthy Nuclei (%): 3%
  Population Hoechst High Intensity Objects (%): 19%
  Population Membrane Permeable-Phenotype (%): 66%
  Population Mitochondria Different-Phenotype (%): 100%
  Population Normal (%): 80%
  Population Pyknosed Nuclei (%): 53%
  Population Tubulin-Different-Phenotype (%): 100%
  Total Cell Count: 207
[12]
  Population Apoptotic (%): 100%
  Population Fragmented Nuclei (%): 75%
  Population Healthy Nuclei (%): 18%
  Population Hoechst High Intensity Objects (%): 21%
  Population Membrane Permeable-Phenotype (%): 75%
  Population Mitochondria Different-Phenotype (%): 75%
  Population Mitotic Cells (%): 0%
  Population Normal (%): 78%
  Population Pyknosed Nuclei (%): 6%
  Population Tubulin-Different-Phenotype (%): 75%
  Total Cell Count: 153

From ChEMBL document CHEMBL4689842, “EUbOPEN Chemogenomics Library wave 1” (2021)
